Results taken from the EternaBench riboswitch data.

Tested on: MS2 coat protein
Test: apparent Kd, MS2 coat protein; higher = weaker binding; RNA-MaP array; FMN 200 µM where present
Summary of the method: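 The apparent Kd is the median of filtered binding-curve fits, one per cluster, to green signal normalised to red-channel RNA signal and control-cluster median Fmax. The clusters were on Illumina sequencing chips, and stalled E. coli RNA polymerase had transcribed the designs on them. Titration used SNAP-549-labelled MS2 coat protein from 0.7 or 1.5 nM, doubling to 3 µM, without and then with constant ligand, in 100 mM Tris-HCl pH 7.5, 80 mM KCl, 4 mM MgCl2, BSA, DTT, yeast tRNA and Tween-20.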

[1] = designed as: OFF switch for flavin mononucleotide, no ligand
[2] = ligand present: flavin mononucleotide, designed as: OFF switch for flavin mononucleotide
[3] = designed as: ON switch for flavin mononucleotide, no ligand
[4] = ligand present: flavin mononucleotide, designed as: ON switch for flavin mononucleotide

Sequence	apparent Kd [1] [nM]	apparent Kd [2] [nM]	apparent Kd [3] [nM]	apparent Kd [4] [nM]
UUGCUCAAAUGGGCAGGGACCUCACAUGAGGAUCACCCAUGUCAGGAUAUCCUAGUUUGGACGUAGGAGAAGGGACAGAGUAUC	227	171	–	–
AUAAAUAAGCAAGGAUAUUGUUUAAAUAAAUAACAAGAAGGUGCAGUUAAUUUCUCAAAACAUGAGGAUCACCCAUGUAUUUAA	–	–	42.4	21.8
GUAAUACAUGAGGAUCACCCAUGUAAGGAUAUGCUAGCGGUCGGCUGACUGACUGCUAGCAGAAGGUACAUGAU	85.1	128	–	–
UGCUACAUGAGGAUCACCCAUGUAAUGUGGGAUUCGUUAGGACAGGAUAUGAUUGUAUAGUUUUUUCAGAAGGGUCAUUACUUU	69.2	135	–	–
GCGAUUUUGUAGAAGGUACGUUAUAAGACAAUGUAAGGAUAUACUGACAUGAGGAUCACCCAUGUAUAAAUAGUUAACAGUCGC	–	–	8.89	6.68
UCAGGCUUCGAGAAGGACAUGAAUCGUAGCAUUGCUACGAUCAAAGAUACAUGAGGAUCACCCAUGUAGGAUAUCGGAGUCUGC	5.75	7.63	–	–
AUAUAUAUAAGGUAGGAUAUACUAAAGUAAACAUGAGGAUCACCCAUGUAAAGAAAGAAACUCAUGUAGAAGGACCAUAUAUAUAU	–	–	171	36.5
UGUUACUAGUAAGGAUAUACUAGCGAUAAGCUAGUAGAAGGUACAGUCUUUUGUAUAUCAUGUUUACAUGAGGAUCACCCAUGU	–	–	9.09	7.49
CCGUAAAAUGGAGGAUAUGGAGCCUUAUUGGCUCCAGAAGGUCAUAAAACAUGAGGAUCACCCAUGUCGGCGGUCAAUAGACCG	–	–	47.9	20.2
GCUGGUCAAGGAUAUGCAAUCGUGCUUCGGCACGUAAGAUCACAUGAGGAUCACCCAUGUAGAAGGUGACCAGC	22.5	59.8	–	–
AUCGGGAGAGGAUAUACAUGAGGAUCACCCAUGUUGGGAACAUCGGUUUGUUAGUUGCGUAGAAGGCUCGGGCG	46.4	66.3	–	–
UUGAAGUCAUCAGGAUAUAGUAUUAAAGACAUUUAUAUUUUCAAACAUGAGGAUCACCCAUGUCGCUAGAAGGGAUUAUAGAUU	49.1	44.9	–	–
AGUGUCAUCGAGAAGGCCUCAACAUGAGGAUCACCCAUGUUGCAAAAUGGGAGGAUAUCAAAACUACAGCUACGUUUCGUAGCA	–	–	69.1	9.44
UUGGACGUCGUAGGAUAUGUAGGAUAUUCCUACAUGAGGAUCACCCAUGUUGACAUGGAAGAAUGACAGAAGGACGAUGUCCAU	–	–	712	11.8
AUGAGUAAAGCAGGAUAUCUAUUGUCUCUGUAACAUGAGGAUCACCCAUGUAGAGAAGGGCUUAGUCAUACUCUUCGGAGUUGA	7.27	9.55	–	–
GGAUAGGACAGAGGAUAUACGUGUUAGAGAUACUAGCAAAAUUUCCUCACAUGAGGAUCACCCAUGUAGAAGGCUGUCCUAUCG	23.1	413	–	–
GCCUCAGAAUUAAUUGUGAGAGGCAGAAGGCUAUAUCUCGUGUUAAACAUGAGGAUCACCCAUGUAGAGGAUAUGCUAUUACAG	9.3	10.6	–	–
ACAUCGACAGGAUAUACGUGAGUGGAAAAAGUAUGUCCACUACAUGAGGAUCACCCAUGUAGAAGGGUCGAUGA	16.2	15	–	–
AUAUGAUAGAUAGGAUAUACUAUGGUUUAAGAAGUAGAAGGAUCAAUUGGGAAAUGUACAUGAGGAUCACCCAUGUUAUAGGUU	–	–	35.2	33.5
UGGUUGGGAGGAUAUCCAAUAUAUGACAUGAGGAUCACCCAUGUUUCCACUCGUACCUCCGGAGAAGGCCCUUCCU	22.8	21.6	–	–
GAAACGCUUGACAUGAGGAUCACCCAUGUUAGAUUGUUAUGUCAGGAUAUAGUCUAGAAACUAGACUAGAAGGGAUAUGUUUCU	–	–	438	107
UGGUACAUGGGAGGAUAUCGUGUAGACACAUGAGGAUCACCCAUGUCGAUGGAGACAUCGGAGAUCGAGAAGGCCCAUGUACCU	–	–	84.6	8.81
GAGACUACCGAGAAGGGCAUAUUAAGACUCUUCGUACUACGCCUAGACAUGAGGAUCACCCAUGUGCAGGAUAUCGAGCGGCUC	6.38	6.05	–	–
CAGAUCGGCUAGGAUAUCCAUGGUAUGUUACGAGGAGAAGGAGUCACAUGAGGAUCACCCAUGUCUCAUACUGA	24.7	31.8	–	–
ACAUCGUGAGACAUGAGGAUCACCCAUGUGUGAUAGUGGGCACAGGAUAUCCAAAUUUGGAAUUUGGAGAAGGGUGAUCGUUAA	–	–	72.1	68.6
ACAUGCGGAUGAGGAUAUUCAUUUAUGAGGAUAGAAGAAGGCAUACAUGAGGAUCACCCAUGUAUACGCAUGAGGAUCCCUUAU	41.1	40	–	–
ACAUGAGGAUCACCCAUGUAUUACAUGGUUAAGUUUAUAAACAGAAGGCGAUAAUACUUAUUGUUCGAGGAUAUGUAAUCAAUU	113	84.1	–	–
CGAACUCCGUAGAAGGGUGACAUGAGGAUCACCCAUGUGCGAGCGGAGGGAGUCAGCGGCUCGCCACAGGAUAUACGGAGCACG	–	–	49.4	107

Sequence	apparent Kd [1] [nM]	apparent Kd [2] [nM]	apparent Kd [3] [nM]	apparent Kd [4] [nM]
GAUUGACAUGAGGAUCACCCAUGUGAGGAUAUCGGCUGGACCGUGUUGGCUUCCGUCUCGAGAAGGCGCAUAGG	16	23.3	–	–
AUCCGGCGUGUAGGAUAUGGAUCCGAUUAGGAUCCAGAAGGACAUGAGGAUCACCCAUGUACAUGUAAACAGUCAUCACCGGAA	10.2	49.4	–	–
AGAGCCUCGUGAGGAUAUACAUGAGGAUCACCCAUGUAAAUGAAUGAACGGUGGAAACACCGAAUGUAGAAGGCACGAGGCUCA	37.9	223	–	–
GGGCCACAUGAGGAUCACCCAUGUAAACCCGUGCUCAGGGCACAGGAUAUGGGUCGGGAUGAGACCCAGAAGGGUGGUCUGGCC	–	–	33.4	18.2
GUGUAGACAGGAUAUGCUUUGAGCGUAUGAGAGUAGGCUCGACAUGAGGAUCACCCAUGUAGAAGGGUCUACAC	12.4	13.2	–	–
GCCAUCGCAUGAGGAUAUGCUCCGGUUUCCGGAGCAGAAGGCAUGUCAUAAAACAUGAGGAUCACCCAUGUAGUUAAGAUGGCA	–	–	8.86	5.18
AAUAUAAAGAGCUGGCUCAAUUUAACAUGAGGAUCACCCAUGUAGGAUAUCAGCACGAUAAGUGCUGAGAAGGACAUCCAGCUC	16.7	36	–	–
UGUUGUAUUACAGGAUAUCUAGGAUUUUUAUUUAGAGAAGGGUAUUCACAUGAGGAUCACCCAUGUAUAUACGAGGAAGUUGUG	–	–	40.2	41.3
CACGAUCAUGUAGGAUAUAUACUGGAAUACAGUAUAGAAGGACAUGAGGAUCACCCAUGUUAAGUGCCUCCAAGUAAGAUCGUG	17	23	–	–
AAUUUACAUGAGGAUCACCCAUGUGAGGAUAUGAUACUAUGUACUUCGGUACAUAGUAUCAGAAGGCAUGUGAA	128	97.7	–	–
CGGGUCUGAGGAUAUCCAUCUUCAUACAUGAGGAUCACCCAUGUUUACCCUUGGGUUCCUGGAGAAGGCAGUUUUC	166	162	–	–
GGCUCUAGAGGAUAUACAAACUGAUCCUCAGAGCGCCGGCUACAUGAGGAUCACCCAUGUAGAAGGUUGGAGUC	15.6	13.1	–	–
AUCAGCUCGUCAGGAUAUACGUCACUGCUUCGGCAGUGUGGUAAGAUCACAUGAGGAUCACCCAUGUAGAAGGGACGAGCUGAC	13.6	237	–	–
ACGCCCUGAGGAUAUCUUAUCCCGUACAUGAGGAUCACCCAUGUUCUCCUCCGGGCUCCGAGAGAAGGCAGGCCCA	26.7	37	–	–
UUUUAACAUGAGGAUCACCCAUGUGAGGAUAUCGAAAUUUAUAUUAAUAUUAUUAAAUCGAGAAGGCACAUUUU	102	97.4	–	–
UUUUAACAUGAGGAUCACCCAUGUGAGGAUAUCGAAAUUUAUAUUAAUAUUAUUAUAACGAGAAGGCACAUUUU	66.5	82.9	–	–
UAUUUUUAUGUAAGGAUAUGGGUUUGGUUGCGGGCUUAGAAGGUACAUGAGGAUCACCCAUGUAUUUUGUGCGU	16.9	18.3	–	–
GCAGCACAGAUUUACAUGAGGAUCACCCAUGUCUAUUGAGAUGAGGAUAUGCAUCGAAUGAAGUUGCAGAAGGCAUUGUGCUGC	–	–	7.51	6
AACCAUGAGCGAGGAUAUCACCCUACGGAGUGGUGAGAAGGCGCAACAUGAGGAUCACCCAUGUACAAAUGCGGGACCCUUUUC	31	92.6	–	–
CAGAAUUGAGGAUAUGAUCAAUUUAACAUGAGGAUCACCCAUGUAUGGGAAUGAUUCUGAUCAGAAGGCGAUUCUU	1290	910	–	–
AUUUUAAAGGGAGGAUAUACAUGAGGAUCACCCAUGUAAACGUGAGGAUCACCCAUGUAAACAAUGUAGAAGGCCUAUAUCUAU	86	74.1	–	–
AUCAGCUCGUCAGGAUAUGCAUCACUGCUUCGGCAGUGUGGUAAGAUCACAUGAGGAUCACCCAUGUAGAAGGGACGAGCUGAU	9.83	69.4	–	–
CCAGCGUAUGUGAGGAUAUGCUGGUCCUUGGAUCAGCAGAAGGCACAUGAGGAUCACCCAUGUGGAAUCGUUGG	23.5	92.1	–	–
UUUUAGCAAGGAUAUACAUUUUUUUUAUUAUCCUCAUUAUUACAUGAGGAUCACCCAUGUAGAAGGUGCAUUUU	75.9	81.5	–	–
GUUUAGUGAGGAUAUGUGGCGUCGAUCGAGCGCGGUCUGCUACAGAAGGCACAUGAGGAUCACCCAUGUUUCUC	258	371	–	–
GGUUGGCGAGGAUAUACAUGAGGAUCACCCAUGUGGUCCUGUGGCUGGUCAAACCUUUGUAGAAGGCGCGGGUC	236	228	–	–
AAAAAGUCAGGAUAUGUCAAAGGUCACGAAAGUGACAAAGGACAGAAGGGACAUGAGGAUCACCCAUGUAAAAA	30.2	46.1	–	–
